Measured values: ChEMBL document CHEMBL3616433, “Synthesis and anti-cancer potential of the positional isomers of NOSH-aspirin (NBS-1120) a dual nitric oxide and hydrogen sulfide releasing hybrid” (Bioorg Med Chem Lett, 2015)
pIC50: −log10 of the molar value. The source made the active and inactive calls. The calls are words filed in the database; no cut-off is given here.

How the values were obtained:
HT-29 [1] = assay: Cell cycle arrest in human HT-29 cells assessed as accumulation at G0/G1 phase at 1 to 2 times IC50 after 24 hrs using propidium iodide by flow cytometry
HT-29 [2] = assay: Cell cycle arrest in human HT-29 cells assessed as accumulation at G0/G1 phase at 1 to 2 times IC50 after 24 hrs using propidium iodide by flow cytometry; assay type: functional, cell-based
In short: (§1)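 HT-29 cells (0.5×10^6) treated 24 h, then trypsinized, fixed in 70% ethanol (10 min, −20°C), held in PBS/1% FBS/0.5% NP-40 on ice 5 min, and stained with propidium iodide 40 µg/mL plus RNase IIA 200 µg/mL. Flow cytometry within 30 min, >10,000 events per subset. Phase percentages were taken from DNA-content histograms. Representative of two experiments agreeing within 10%.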

HCT-15 = assay: Cytotoxicity against human HCT15 cells assessed as growth inhibition after 24 hrs by MTT assay; assay type: functional, cell-based; settings: HCT-15, 24 h
In short: (§2)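 Cells grown in RPMI 1640 with 10% FBS, penicillin/streptomycin, at 37°C and 5% CO2. Compounds came from 100 mM DMSO stocks, with final DMSO 1% in all media. Growth was read by colorimetric MTT kit after 24 h. IC50 came from dose-response curves. Mean ± SEM of three to five experiments, each in triplicate.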

HT-29 [3] = assay: Cell cycle arrest in human HT-29 cells assessed as accumulation at S phase at 1 to 2 times IC50 after 24 hrs using propidium iodide by flow cytometry; assay type: functional, cell-based
In short: as §1

HT-29 [4] = assay: Induction of ROS generation in human HT-29 cells assessed as increase in intracellular superoxide anion level at 250 nM after 1 hr using DHE staining by flow cytometry relative to control; assay type: functional
In short: (§3)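 HT-29 cells (0.3×10^6/well) plated for 24 h, then treated 1 h. They were trypsinized, PBS-washed, and loaded with dihydroethidium (5 µM) for 30 min at 37°C in the dark. Superoxide fluorescence was measured by flow cytometry relative to basal. Mean ± SEM of three independent experiments.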

HT-29 [5] = assay: Cytotoxicity against human HT-29 cells assessed as reduction in PCNA expression at 50 to 500 nM after 24 hrs by ELISA relative to vehicle treated control; assay type: functional, cell-based
In short: (§4)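 HT-29 cells (1×10^6 cells/mL) exposed to a range of concentrations for 24 h. PCNA antigen was quantified by ELISA kit per the manufacturer's protocol and expressed as % of vehicle-treated cells. Mean ± SEM of 3 experiments run in duplicate; ANOVA with Tukey's test.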

HT-29 [6] = assay: Induction of ROS generation in human HT-29 cells assessed as increase in intracellular peroxide level at 250 nM after 1 hr using DCFDA staining by flow cytometry relative to control; assay type: functional
In short: (§5)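 Plate HT-29 cells at 0.3×10^6/well for 24 h, then treat 1 h. Trypsinize, wash in PBS, and incubate with DCFDA (10 µM) 30 min at 37°C in the dark. Read fluorescence by flow cytometry as fold over basal. Mean ± SEM of three independent experiments.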

HT-29 [7] = assay: Cytotoxicity against human HT-29 cells assessed as growth inhibition after 24 hrs by MTT assay; assay type: functional, cell-based; settings: HT-29, 24 h
In short: as §2

HT-29 [8] = assay: Induction of apoptosis in human HT-29 cells assessed as early apoptotic cells at 50 to 500 nM after 24 hrs using annexin-V staining by flow cytometry relative to control; assay type: functional, cell-based
In short: (§6)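 HT-29 cells (0.5×10^6 cells/mL) treated 24 h, washed, and resuspended in Annexin binding buffer (HEPES pH 7.4, NaCl, CaCl2). They were stained with Annexin V-FITC (final 0.5 µg/mL) and propidium iodide (final 20 µg/mL) for 5–15 min at room temperature in the dark, then analysed by flow cytometry for early apoptotic cells. Mean ± SEM of 3 experiments in duplicate.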

HT-29 [9] = assay: Cytotoxicity against human HT-29 cells assessed as reduction in PCNA expression at 100 nM after 24 hrs by ELISA relative to vehicle treated control; assay type: functional; parameters: scale not given: the % may be the effect or the level left
In short: as §4

HT-29 [10] = assay: Induction of apoptosis in human HT-29 cells assessed as early apoptotic cells at 100 nM after 24 hrs using annexin-V staining by flow cytometry relative to control; assay type: functional
In short: as §6

HT-29 [11] = assay: Cytotoxicity against human HT-29 cells assessed as reduction in PCNA expression at 25 nM after 24 hrs by ELISA relative to vehicle treated control; assay type: functional; parameters: scale not given: the % may be the effect or the level left
In short: as §4

HT-29 [12] = assay: Cytotoxicity against human HT-29 cells assessed as reduction in PCNA expression after 24 hrs by ELISA; assay type: functional, cell-based
In short: as §4

HT-29 [13] = assay: Cell cycle arrest in human HT-29 cells assessed as accumulation at G0/G1 phase at 100 nM after 24 hrs using propidium iodide by flow cytometry (reference value: 39.6%); assay type: functional
In short: as §1

HT-29 [14] = assay: Induction of apoptosis in human HT-29 cells assessed as early apoptotic cells at 10 nM after 24 hrs using annexin-V staining by flow cytometry relative to control; assay type: functional
In short: as §6

HT-29 [15] = assay: Cytotoxicity against human HT-29 cells assessed as reduction in PCNA expression at 50 nM after 24 hrs by ELISA relative to vehicle treated control; assay type: functional; parameters: scale not given: the % may be the effect or the level left
In short: as §4

HT-29 [16] = assay: Induction of apoptosis in human HT-29 cells assessed as early apoptotic cells at 25 nM after 24 hrs using annexin-V staining by flow cytometry relative to control; assay type: functional
In short: as §6

HT-29 [17] = assay: Induction of apoptosis in human HT-29 cells assessed as early apoptotic cells at 50 nM after 24 hrs using annexin-V staining by flow cytometry relative to control; assay type: functional
In short: as §6

HT-29 [18] = assay: Cell cycle arrest in human HT-29 cells assessed as accumulation at G0/G1 phase at 50 nM after 24 hrs using propidium iodide by flow cytometry (reference value: 39.6%); assay type: functional
In short: as §1

HT-29 [19] = assay: Cell cycle arrest in human HT-29 cells assessed as reduction in G2/M phase at 100 nM after 24 hrs using propidium iodide by flow cytometry (reference value: 28.5%); assay type: functional; parameters: scale not given: the % may be the effect or the level left
In short: as §1

HT-29 [20] = assay: Cell cycle arrest in human HT-29 cells assessed as reduction in S phase at 100 nM after 24 hrs using propidium iodide by flow cytometry (reference value: 31.9%); assay type: functional; parameters: scale not given: the % may be the effect or the level left
In short: as §1

HT-29 [21] = assay: Cell cycle arrest in human HT-29 cells assessed as reduction in G2/M phase at 50 nM after 24 hrs using propidium iodide by flow cytometry (reference value: 28.5%); assay type: functional; parameters: scale not given: the % may be the effect or the level left
In short: as §1

HT-29 [22] = assay: Induction of ROS generation in human HT-29 cells assessed as increase in intracellular peroxide level at 50 nM after 1 hr using DCFDA staining by flow cytometry relative to control; assay type: functional
In short: as §5

HT-29 [23] = assay: Cytotoxicity against human HT-29 cells assessed as reduction in PCNA expression at 10 nM after 24 hrs by ELISA relative to vehicle treated control; assay type: functional; parameters: scale not given: the % may be the effect or the level left
In short: as §4

HT-29 [24] = assay: Induction of ROS generation in human HT-29 cells assessed as increase in intracellular superoxide anion level at 50 nM after 1 hr using DHE staining by flow cytometry relative to control
HT-29 [25] = assay: Cell cycle arrest in human HT-29 cells assessed as reduction in S phase at 50 nM after 24 hrs using propidium iodide by flow cytometry (reference value: 31.9%); assay type: functional; parameters: scale not given: the % may be the effect or the level left
In short: as §1

HT-29 [26] = assay: Cell cycle arrest in human HT-29 cells assessed as accumulation at G2/M phase at 1 to 2 times IC50 after 24 hrs using propidium iodide by flow cytometry; assay type: functional, cell-based; settings: in the assay text read “G0/G1 phase” for “G2/M phase”
In short: as §1

HT-29 [27] = assay: Induction of apoptosis in human HT-29 cells assessed as early apoptotic cells at 100 to 1000 nM after 24 hrs using annexin-V staining by flow cytometry relative to control; assay type: functional, cell-based
In short: as §6

HT-29 [28] = assay: Induction of ROS generation in human HT-29 cells assessed as increase in intracellular superoxide anion level at 500 nM after 1 hr using DHE staining by flow cytometry relative to control; assay type: functional
In short: as §3

HT-29 [29] = assay: Cytotoxicity against human HT-29 cells assessed as reduction in PCNA expression at 100 to 1000 nM after 24 hrs by ELISA relative to vehicle treated control; assay type: functional, cell-based
In short: as §4

HT-29 [30] = assay: Induction of ROS generation in human HT-29 cells assessed as increase in intracellular peroxide level at 500 nM after 1 hr using DCFDA staining by flow cytometry relative to control; assay type: functional
In short: as §5

In the case of `O=C(CCCO[N+](=O)[O-])Oc1cccc(C(=O)Oc2ccc(-c3cc(=S)ss3)cc2)c1`, the Activity (HT-29 [1]) was “Active”, the Activity (HT-29 [2]) was “Active” and the pIC50 (HCT-15) was 6.96. For the same compound, the Activity (HT-29 [3]) was “Active”, the “fold change (FC)” value (HT-29 [4]) was 21 and the Activity (HT-29 [5]) was “Active”. The “fold change (FC)” value (HT-29 [6]) was 15, the pIC50 (HT-29 [7]) was 6.66 and the Activity (HT-29 [8]) was “Active”.
`COc1cc(C(=O)Oc2ccc(-c3cc(=S)ss3)cc2)ccc1OC(=O)CCCO[N+](=O)[O-]` was tested, and the pIC50 (HCT-15) was 6.66 and the pIC50 (HT-29 [7]) was 6.89.
`O=C(CCCO[N+](=O)[O-])Oc1cccc(C(=O)Oc2ccc(-c3cc(=S)ss3)cc2)c1Cl` showed a pIC50 (HCT-15) of 6.85 and a pIC50 (HT-29 [7]) of 6.68.
Compound `O=C(CCCO[N+](=O)[O-])Oc1ccccc1C(=O)Oc1ccc(-c2cc(=S)ss2)cc1` has an Activity (HT-29 [9]) of 20%, an Activity (HT-29 [10]) of 78% and an Activity (HT-29 [11]) of 65%. For the same compound, the Activity (HT-29 [12]) was “Dose-dependent effect”, the pIC50 (HCT-15) was 7.24 and the Activity (HT-29 [13]) was 71.9%. It also gave an Activity (HT-29 [14]) of 15%, an Activity (HT-29 [15]) of 48% and an Activity (HT-29 [16]) of 35%. For the same compound, the Activity (HT-29 [17]) was 65%, the Activity (HT-29 [18]) was 53.6% and the Activity (HT-29 [19]) was 9.9%. For the same compound, the Activity (HT-29 [20]) was 18.2%, the Activity (HT-29 [21]) was 20.3% and the “fold change (FC)” value (HT-29 [22]) was 16. The Activity (HT-29 [23]) was 80%, the “fold change (FC)” value (HT-29 [24]) was 18 and the Activity (HT-29 [25]) was 26.1%.
With `O=C(CCCO[N+](=O)[O-])Oc1ccc(C(=O)Oc2ccc(-c3cc(=S)ss3)cc2)cc1` the Activity (HT-29 [2]) was “Active”, the Activity (HT-29 [26]) was “Active” and the pIC50 (HCT-15) was 6.42. For the same compound, the Activity (HT-29 [3]) was “Active”, the Activity (HT-29 [27]) was “Active” and the “fold change (FC)” value (HT-29 [28]) was 10. For the same compound, the Activity (HT-29 [29]) was “Active”, the pIC50 (HT-29 [7]) was 6.35 and the “fold change (FC)” value (HT-29 [30]) was 11.
`COc1ccc(OC(=O)CCCO[N+](=O)[O-])c(C(=O)Oc2ccc(-c3cc(=S)ss3)cc2)c1` gave a pIC50 (HCT-15) of 6.42 and a pIC50 (HT-29 [7]) of 6.70.
Compound `COc1ccc(C(=O)Oc2ccc(-c3cc(=S)ss3)cc2)cc1OC(=O)CCCO[N+](=O)[O-]` has a pIC50 (HCT-15) of 6.48 and a pIC50 (HT-29 [7]) of 6.37.
Work on `O=C(CCCO[N+](=O)[O-])Oc1ccc(C(=O)Oc2ccc(-c3cc(=S)ss3)cc2)cc1Cl` yielded a pIC50 (HCT-15) of 6.48 and a pIC50 (HT-29 [7]) of 7.22.
`O=C(CCCO[N+](=O)[O-])Oc1ccc(Cl)cc1C(=O)Oc1ccc(-c2cc(=S)ss2)cc1` showed a pIC50 (HCT-15) of 6.77 and a pIC50 (HT-29 [7]) of 6.40.
With `CC(=O)Oc1ccccc1C(=O)O` [ASPIRIN] the pIC50 (HCT-15) was less than 2.30 and the pIC50 (HT-29 [7]) was less than 2.30.
